# Published values gathered from unrelated publications.
# Compare with care: the assays were run in different laboratories.
# DRD5: D(1B) dopamine receptor (DRD5, Homo sapiens, UniProt P21918)
# SLC10A2: Ileal sodium/bile acid cotransporter (SLC10A2, Homo sapiens, UniProt Q12908)
# SETD7: Histone-lysine N-methyltransferase SETD7 (SETD7, Homo sapiens, UniProt Q8WTS6)
# CNR2: Cannabinoid receptor 2 (CNR2, Homo sapiens, UniProt P34972)
# HSD11B1: 11-beta-hydroxysteroid dehydrogenase 1 (HSD11B1, Homo sapiens, UniProt P28845)
SMILES,target,assay,conditions,inhibition [%]
CCCNc1nc2ccccc2n1Cc1ccc(Cl)cc1,DRD5,ligand displacement,10 µM,69.6
NS(=O)(=O)c1cc2c(cc1Cl)NC(C(Cl)Cl)NS2(=O)=O (stereo not shown),SLC10A2,"transporter uptake, inhibitor, radiometric",1 mM,44.7
CN1CCC(=C2c3ccccc3Sc3ccccc32)CC1,SETD7,cell-free assay,10 µM,41
Oc1cccc(Nc2nc(-c3ccc(F)cc3F)cs2)c1,CNR2,cell-free assay,10 µM,35.3
C=C(C)C(=O)Nc1cc(C(=O)O)cc(C(=O)O)c1,"Galanin receptor type 1 (GALR1, Homo sapiens, UniProt P47211)","cell-free assay, radioligand",10 µM,22
CN(CCOc1ccc(CC2SC(=O)NC2=O)cc1)c1ccccn1 (stereo not shown),HSD11B1,"enzyme activity, inhibitor","20 µM, lysate",< 40
CCOC(=O)C1=C(COCCN)NC(C)=C(C(=O)OC)C1c1ccccc1Cl (stereo not shown),SLC10A2,"transporter uptake, inhibitor, radiometric",1 mM,95.5
O=C(O[C@@H]1Cc2c(O)cc(O)cc2O[C@@H]1c1cc(O)c(O)c(O)c1-c1c([C@H]2Oc3cc(O)cc(O)c3C[C@H]2O)cc(O)c(O)c1O)c1cc(O)c(O)c(O)c1,SETD7,cell-free assay,10 µM,53
CN1CCCCC1CCN1c2ccccc2Sc2ccc([S+](C)[O-])cc21 (stereo not shown),SLC10A2,"transporter uptake, inhibitor, radiometric",1 mM,73.6
Cc1cc(O)c(C=O)c2c1C(=O)Oc1c(C)c(O)c3c(c1O2)C(O)OC3=O (stereo not shown),SETD7,cell-free assay,10 µM,0
CNC(=O)c1cc(Oc2ccc(NC(=O)Nc3ccc(Cl)c(C(F)(F)F)c3)cc2)ccn1,"G protein-coupled receptor kinase 5 (GRK5, Homo sapiens, UniProt P34947)","enzyme activity, inhibitor",10 µM,0
COc1cc(NC(C)=O)c(Cl)cc1C(=O)Nc1nccs1,CNR2,cell-free assay,10 µM,25
CN(C)c1ccc(C(=C2C=CC(=[N+](C)C)C=C2)c2ccc(N(C)C)cc2)cc1,SETD7,cell-free assay,10 µM,59
COc1ccc(-n2nc(OCCCN3CCCCC3)ccc2=O)cc1,CNR2,ligand displacement,1 µM,33.1
O=C(O[C@@H]1Cc2c(O)cc(O)cc2O[C@@H]1c1cc(O)c(=O)c2c(O)c(O)cc([C@H]3Oc4cc(O)cc(O)c4C[C@H]3OC(=O)c3cc(O)c(O)c(O)c3)c2c1)c1cc(O)c(O)c(O)c1,SETD7,cell-free assay,10 µM,38
CCN(CC)c1ccc(C2Nc3ccc(C(=O)c4ccccc4)cc3NC3=C2C(=O)CC(C)(C)C3)cc1 (stereo not shown),DRD5,"ligand displacement, radioligand",10 µM,37
CCN(c1cc(C#CCN2CCOCC2)cc(C(=O)NCc2c(C)cc(C)[nH]c2=O)c1C)[C@H]1CC[C@H](N(C)CCOC)CC1,SETD7,"enzyme activity, inhibitor",1 µM,6
CN(C)c1ccc2nc3ccc(=[N+](C)C)cc-3sc2c1,SETD7,cell-free assay,10 µM,35
CC(CCc1ccccc1)NCC(O)c1ccc(O)c(C(N)=O)c1 (stereo not shown),SLC10A2,"transporter uptake, inhibitor, radiometric",1 mM,38.6
O=C(Oc1cc(O)cc2c1C[C@@H](OC(=O)c1cc(O)c(O)c(O)c1)[C@@H](c1cc(O)c(O)c(O)c1)O2)c1cc(O)c(O)c(O)c1,SETD7,cell-free assay,10 µM,28
CC(C)(C#N)c1cc(Cn2cncn2)cc(C(C)(C)C#N)c1,SLC10A2,"transporter uptake, inhibitor, radiometric",1 mM,36.8
CC(C)c1c(C(=O)Nc2ccccc2)c(-c2ccccc2)c(-c2ccc(F)cc2)n1CC[C@@H](O)C[C@@H](O)CC(=O)O,HSD11B1,"enzyme activity, inhibitor","20 µM, lysate",< 40
O=C(c1ccccc1)c1ccc2n1CCC2C(=O)O (stereo not shown),SLC10A2,"transporter uptake, inhibitor, radiometric",1 mM,< 10
CCC(C)(C)C(=O)O[C@H]1C[C@@H](C)C=C2C=C[C@H](C)[C@H](CC[C@@H]3C[C@@H](O)CC(=O)O3)[C@H]21,HSD11B1,"enzyme activity, inhibitor","20 µM, lysate",< 40
C[C@H]1C[C@@H]2[C@H]([C@@H](O)C[C@@]3(C)[C@H]2CC[C@]3(O)C(=O)CO)[C@@]2(C)C=CC(=O)C=C12,SLC10A2,"transporter uptake, inhibitor, radiometric",1 mM,< 10
O=C1N=C(N2CCCCN2)S/C1=C\c1ccc(F)cc1O,"Galanin receptor type 2 (GALR2, Homo sapiens, UniProt O43603)","ligand displacement, radioligand",10 µM,< 10
COc1ccc2c(c1)c(CC(=O)O)c(C)n2C(=O)c1ccc(Cl)cc1,SLC10A2,"transporter uptake, inhibitor, radiometric",1 mM,93.2
O=C(c1ccc(Cl)cc1)N(Cc1ccccc1)C1CCCCC1,"Beta-2 adrenergic receptor (ADRB2, Homo sapiens, UniProt P07550)",cell-free assay,10 µM,1.6
CC(=O)N[C@H]1CSSC[C@@H](C(=O)N[C@H](Cc2c[nH]c3ccccc23)C(N)=O)NC(=O)[C@H](Cc2ccccc2)NC(=O)[C@H](CCCNC(=N)N)NC1=O,"Melanocortin receptor 5 (MC5R, Homo sapiens, UniProt P33032)","ligand displacement, radioligand","10 µM, 40 min",0
O=C1c2c(O)cccc2Cc2cccc(O)c21,SETD7,cell-free assay,10 µM,8
CN1CC(Oc2cnc(C#N)cc2-c2ccn3nc(NC(=O)C4CC4)cc3c2)C1,"Phosphatidylinositol 5-phosphate 4-kinase type-2 alpha (PIP4K2A, Homo sapiens, UniProt P48426)","enzyme activity, inhibitor",1 µM,3
